Source: ChEMBL document CHEMBL4342503, “Diazabicyclooctane Functionalization for Inhibition of β-Lactamases from Enterobacteria” (2020)
Active and inactive are the calls of the source. The calls are words filed in the database; no cut-off is given here.

Experiments:
Enterobacter cloacae [1] = assay: Inhibition of Enterobacter cloacae AmpC expressed in Escherichia coli BL21 DE3 assessed as K2/Ki ratio using nitrocefin as substrate by spectrophotometry
Outline: (§1)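 His-tagged enzymes expressed in E. coli BL21(DE3) (IPTG 0.5 mM, 16°C, 18 h), purified by Ni-NTA and size exclusion in 25 mM Tris-HCl pH 7.5, 300 mM NaCl. Carbamoylation k2/Ki from progress curves, reporter nitrocefin 100 μM, 20°C, 100 mM MES pH 6.4; inhibitor up to 100 μM; ≥6 curves, ≥2 independent experiments.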

[2] = Inhibition of TEM1 (unknown origin) expressed in Escherichia coli BL21 DE3 assessed as K2/Ki ratio using nitrocefin as substrate by spectrophotometry; outline: as §1
Escherichia coli [3] = assay: Antibacterial activity against Escherichia coli Top10 harboring KPC-2 assessed as aztreonam MIC by CLSI protocol based method (reference value: 2048 ug/ml); format: functional
Escherichia coli [4] = assay: Antibacterial activity against Escherichia coli Top10 assessed as cefamandole MIC by CLSI protocol based method (reference value: 2 ug/ml); format: functional
Outline: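 Broth microdilution in cation-adjusted Mueller-Hinton broth following CLSI. Strain carries a β-lactamase gene cloned in pTRC-99k (kanamycin marker); preculture in BHI with IPTG (500 μM) and kanamycin (50 μg/ml); IPTG (500 μM) also in plates to induce enzyme. β-Lactam MIC read with or without inhibitor at fixed 15 μM (4 μg/ml for avibactam; clavulanate 4 μg/ml). Median of five biological repeats from two independent experiments.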

Enterobacter cloacae [5] = assay: Inhibition of Enterobacter cloacae CTX-M-15 expressed in Escherichia coli BL21 DE3 assessed as K2/Ki ratio using nitrocefin as substrate by spectrophotometry; outline: as §1
Escherichia coli [6] = assay: Antibacterial activity against Escherichia coli Top10 harboring AmpC assessed as cefotaxime MIC by CLSI protocol based method (reference value: 256 ug/ml); format: functional
Escherichia coli [7] = assay: Antibacterial activity against Escherichia coli Top10 harboring TEM1 assessed as cefamandole MIC by CLSI protocol based method (reference value: 2048 ug/ml); format: functional
[8] = Inhibition of OXA-48 expressed in Escherichia coli BL21 DE3 assessed as K2/Ki ratio using CENTA as substrate by spectrophotometry
Outline: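 OXA-48 expressed in E. coli BL21(DE3) (IPTG 0.5 mM, 16°C, 18 h), purified by Ni-NTA and size exclusion. Carbamoylation k2/Ki by spectrophotometric progress curves with CENTA 100 μM as reporter, 20°C, 100 mM MES pH 6.4; inhibitor up to 100 μM; ≥6 curves from ≥2 independent experiments.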

Escherichia coli [9] = assay: Antibacterial activity against Escherichia coli Top10 harboring OXA-48 assessed as ertapenem MIC by CLSI protocol based method (reference value: 8 ug/ml); format: functional
Escherichia coli [10] = assay: Antibacterial activity against Escherichia coli Top10 without harboring CTX-M-15 assessed as amoxicillin MIC by CLSI protocol based method (reference value: 8 ug/ml); format: functional
Escherichia coli [11] = assay: Antibacterial activity against Escherichia coli Top10 harboring CTX-M-15 assessed as amoxicillin MIC by CLSI protocol based method (reference value: 2048 ug/ml); format: functional
Escherichia coli [12] = assay: Antibacterial activity against Escherichia coli Top10 without harboring AmpC assessed as cefotaxime MIC by CLSI protocol based method (reference value: 0.125 ug/ml); format: functional
Escherichia coli [13] = assay: Antibacterial activity against Escherichia coli Top10 without harboring KPC-2 assessed as aztreonam MIC by CLSI protocol based method (reference value: 0.5 ug/ml); format: functional
[14] = Inhibition of KPC-2 (unknown origin) expressed in Escherichia coli BL21 DE3 assessed as K2/Ki ratio using nitrocefin as substrate by spectrophotometry; outline: as §1
Enterobacter cloacae [15] = assay: Inhibition of Enterobacter cloacae CTX-M-15 N132G mutant expressed in Escherichia coli BL21 DE3 assessed as K2/Ki ratio using nitrocefin as substrate by spectrophotometry; outline: as §1
Bacteria = assay: Inhibition of bacterial KPC-2 N132G mutant expressed in Escherichia coli BL21 DE3 assessed as K2/Ki ratio using nitrocefin as substrate by spectrophotometry; outline: as §1
Escherichia coli [16] = assay: Antibacterial activity against Escherichia coli Top10 without harboring OXA-48 assessed as ertapenem MIC by CLSI protocol based method (reference value: < 0.03 ug/ml); format: functional

SMILES | Ratio (Enterobacter cloacae [1]) [M⁻¹ s⁻¹] | Ratio [2] [M⁻¹ s⁻¹] | MIC (Escherichia coli [3]) [µg/mL] | MIC (Escherichia coli [4]) [µg/mL] | Ratio (Enterobacter cloacae [5]) [M⁻¹ s⁻¹] | MIC (Escherichia coli [6]) [µg/mL] | MIC (Escherichia coli [7]) [µg/mL] | Ratio [8] | MIC (Escherichia coli [9]) [µg/mL] | MIC (Escherichia coli [10]) [µg/mL] | MIC (Escherichia coli [11]) [µg/mL] | MIC (Escherichia coli [12]) [µg/mL] | MIC (Escherichia coli [13]) [µg/mL] | Ratio [14] [M⁻¹ s⁻¹] | Ratio (Enterobacter cloacae [15]) [M⁻¹ s⁻¹] | Ratio (Bacteria) [M⁻¹ s⁻¹] | MIC (Escherichia coli [16]) [µg/mL]
NC(=O)[C@@H]1CC[C@@H]2CN1C(=O)N2OS(=O)(=O)[O-].[Na+] [AVIBACTAM SODIUM] | 18000 | 88000 | 0.5 | 2 | 130000 | 1 | 2 | 980 M⁻¹ s⁻¹ | 0.5 | 2 | 2 | 0.125 | 0.25 | 26000 | 70 | 53 | < 0.03
O=C1N2C[C@@H](CC[C@H]2Cn2ccnn2)N1OS(=O)(=O)[O-].[Na+] | 210 | 1200 | 512 | 2 | 280 | 16 | 8 | 140 M⁻¹ s⁻¹ | 8 | 8 | 64 | 0.125 | 0.25 | 280 | 6.6 | 31 | < 0.03
C[Si](C)(C)c1cn(C[C@@H]2CC[C@@H]3CN2C(=O)N3OS(=O)(=O)[O-])nn1.[Na+] | 24 | 370 | 512 | 2 | 400 | 64 | 64 | inactive | 16 | 8 | 1020 | 0.125 | 0.5 | 97 | – | – | < 0.03
NCc1cn(C[C@@H]2CC[C@@H]3CN2C(=O)N3OS(=O)(=O)O)nn1.O=C(O)C(F)(F)F | 16 | 3100 | 32 | 4 | 88 | 128 | 4 | inactive | 8 | 4 | 128 | 0.125 | 0.25 | 120 | – | – | < 0.03
COCc1cn(C[C@@H]2CC[C@@H]3CN2C(=O)N3OS(=O)(=O)[O-])nn1.[Na+] | 15 | 830 | 512 | 2 | 120 | 128 | 16 | inactive | 16 | 8 | 256 | 0.125 | 0.5 | 18 | – | – | < 0.03
O=C(NC1CCNCC1)[C@@H]1CC[C@@H]2CN1C(=O)N2OS(=O)(=O)[O-].[Na+] | 15000 | 43000 | 0.5 | 2 | 960 | 0.25 | 4 | inactive | 8 | 2 | 16 | 0.125 | 0.25 | 10000 | – | – | < 0.03
O=C1N2C[C@@H](CC[C@H]2Cn2cc(CN3CCOCC3)nn2)N1OS(=O)(=O)[O-].[Na+] | 31 | 1200 | 32 | 2 | 100 | 128 | 8 | inactive | 8 | 8 | 64 | 0.125 | 0.25 | 190 | – | – | < 0.03
O=C1N2C[C@@H](CC[C@H]2Cn2cc(-c3ccccc3)nn2)N1OS(=O)(=O)[O-].[Na+] | 200 | 4700 | 64 | 4 | 6900 | 128 | 16 | 110 M⁻¹ s⁻¹ | 8 | 8 | 64 | 0.25 | 0.25 | 930 | 140 | 21 | < 0.03
O=C(O)C(F)(F)F.O=C1N2C[C@@H](CC[C@H]2Cn2cc(C3CCNCC3)nn2)N1OS(=O)(=O)O | 26 | 3600 | 32 | 2 | 350 | 128 | 4 | inactive | 8 | 4 | 64 | 0.125 | 0.25 | 340 | – | – | < 0.03
CN(C)Cc1cn(C[C@@H]2CC[C@@H]3CN2C(=O)N3OS(=O)(=O)[O-])nn1.[Na+] | 20 | 780 | 64 | 2 | 29 | 64 | 32 | inactive | 8 | 4 | 256 | 0.125 | 0.5 | 120 | – | – | < 0.03
